In ChEMBL document CHEMBL1250498, “Design, synthesis and pro-apoptotic antitumour properties of indole-based 3,5-disubstituted oxadiazoles” (Eur J Med Chem, 2010):

What was measured:
[1] = Anticancer activity against human COLO320 cells after 72 hrs by WST-1 assay; type: functional, cell-based; conditions: COLO 320, 72 h
Method in brief: (§1)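 Cells grown in DMEM with 2 mM L-glutamine, 10% FBS, 2.5% horse serum, penicillin and streptomycin, 37 °C, 5% CO2. Seeded at 2 × 10³/well, exposed 72 h to 0.1–50 µM (DMSO ≤0.2% in medium). WST-1 formazan absorbance read at 450 nm. Inhibition taken as % absorbance reduction versus control; IC50 from non-linear least-squares fit. Triplicate, independent experiments averaged.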

MIA PaCa-2 [2] = experiment: Anticancer activity against human MIAPaCa2 cells after 72 hrs by WST-1 assay; type: functional, cell-based; conditions: MIA PaCa-2, 72 h; method in brief: as §1
Jurkat = experiment: Anticancer activity against human Jurkat cells after 72 hrs by WST-1 assay; type: functional, cell-based; method in brief: as §1
MCF7 = experiment: Anticancer activity against human MCF7 cells after 72 hrs by WST-1 assay; type: functional, cell-based; conditions: MCF7, 72 h; method in brief: as §1
MIA PaCa-2 [3] = experiment: Induction of apoptosis in human MIAPaCa2 cells assessed as increase in caspase 3/7 activation at 100 uM after 24 hrs by spectrophotometry relative to control; type: functional
Method in brief: (§2)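 Seeded at 7 × 10³/well and dosed 100 µM for 24 h. Caspase-3/7 substrate then added; fluorescence read with excitation 485 nm and emission 530 nm. Result given as the ratio of treated-cell signal to untreated vehicle-only cells.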

COLO 320 [4] = experiment: Induction of apoptosis in human COLO320 cells assessed as increase in intraneucleosomal DNA fragmentation at 100 uM after 24 hrs by ELISA relative to control; type: functional
Method in brief: (§3)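 Dosed at 100 µM for 24 h. Trypsin-harvested cells pooled with detached cells. Cytoplasmic histone-associated DNA fragments (released nucleosomes) measured by sandwich ELISA using a mouse monoclonal anti-DNA/histone antibody. Given as fold over untreated control; duplicate, mean ± SEM.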

COLO 320 [5] = experiment: Induction of apoptosis in human COLO320 cells assessed as increase in caspase 3/7 activation at 100 uM after 24 hrs by spectrophotometry relative to control; type: functional; method in brief: as §2
MIA PaCa-2 [6] = experiment: Induction of apoptosis in human MIAPaCa2 cells assessed as increase in intraneucleosomal DNA fragmentation at 100 uM after 24 hrs by ELISA relative to control; type: functional; method in brief: as §3

IC50 (MIA PaCa-2 [2]) | IC50 (Jurkat) | IC50 (MCF7) | Compound | IC50 [1] | fold change (FC) (MIA PaCa-2 [3]) | fold change (FC) (COLO 320 [4]) | fold change (FC) (COLO 320 [5]) | fold change (FC) (MIA PaCa-2 [6])
> 50 µM | > 50 µM | > 50 µM | Clc1ccc(-c2noc(-c3cc4cc(Cl)ccc4[nH]3)n2)cc1 | 25 µM | – | – | – | –
22.7 µM | > 50 µM | > 50 µM | COc1ccc2[nH]c(-c3nc(-c4ccc(Cl)cc4)no3)cc2c1 | 12.8 µM | 10.1 | 1.8 | 4.5 | 1.2
> 50 µM | > 50 µM | > 50 µM | Fc1ccc2[nH]c(-c3nc(-c4ccc(Cl)cc4)no3)cc2c1 | > 50 µM | – | – | – | –
23.1 µM | > 50 µM | > 50 µM | COc1ccc(-c2noc(-c3cc4ccccc4n3C)n2)cc1 | > 50 µM | – | – | – | –
5.6 µM | > 50 µM | > 50 µM | COc1ccc(-c2noc(-c3cc4cc(OC)ccc4[nH]3)n2)cc1 | 28.3 µM | 2 | 1.2 | 1.1 | 1.9
19.2 µM | > 50 µM | > 50 µM | Clc1ccc(-c2noc(-c3cc4ccccc4[nH]3)n2)cc1 | 13.9 µM | 1.2 | 3 | 0.3 | 1
7.8 µM | > 50 µM | > 50 µM | COc1ccc(-c2noc(-c3cc4cc(Cl)ccc4[nH]3)n2)cc1 | 9.6 µM | 1.4 | 1.2 | 4.2 | 1.4
> 50 µM | 21.6 µM | 34.4 µM | Cc1noc(-c2cc3cc(Cl)ccc3[nH]2)n1 | 19.5 µM | – | – | – | –
> 50 µM | > 50 µM | > 50 µM | Cn1c(-c2nc(-c3ccc(Cl)cc3)no2)cc2cc(Cl)ccc21 | 16.9 µM | – | – | – | –
18.7 µM | > 50 µM | > 50 µM | Nc1noc(-c2cc3ccccc3[nH]2)n1 | 27.7 µM | – | – | – | –
19.4 µM | 22.9 µM | 12.4 µM | Cc1noc(-c2cc3cc(F)ccc3[nH]2)n1 | 18.1 µM | 1.3 | 1 | 1.5 | 7.3
> 50 µM | > 50 µM | > 50 µM | O=[N+]([O-])c1ccc2[nH]c(-c3nc(-c4ccccc4)no3)cc2c1 | 12.5 µM | – | – | – | –
33.6 µM | 33.8 µM | 35 µM | Fc1ccc2[nH]c(-c3nc(-c4ccccc4)no3)cc2c1 | 10.8 µM | 1.2 | 5.3 | 4.4 | 6.9
30.5 µM | > 50 µM | > 50 µM | Cc1noc(-c2cc3ccccc3[nH]2)n1 | 11.8 µM | – | – | – | –
17.6 µM | > 50 µM | > 50 µM | O=[N+]([O-])c1ccc2[nH]c(-c3nc(-c4ccc(Cl)cc4)no3)cc2c1 | 7.7 µM | 23.9 | 1.8 | 6.4 | 2.7
10.3 µM | > 50 µM | > 50 µM | COc1ccc(-c2noc(-c3cc4cc(F)ccc4[nH]3)n2)cc1 | 14.8 µM | 5 | 1.4 | 2.1 | 2.2
23.1 µM | > 50 µM | 29.1 µM | Clc1ccc2[nH]c(-c3nc(-c4ccccc4)no3)cc2c1 | 16.5 µM | 1.9 | 2.1 | 1.3 | 1.9
> 50 µM | > 50 µM | > 50 µM | COc1ccc(-c2noc(-c3cc4ccccc4[nH]3)n2)cc1 | 27.7 µM | – | – | – | –
> 50 µM | 19.9 µM | 16.7 µM | COc1ccc2[nH]c(-c3nc(C)no3)cc2c1 | 10.4 µM | – | – | – | –
> 50 µM | > 50 µM | > 50 µM | FC(F)(F)c1ccc(-c2noc(-c3sccc3Cl)n2)cc1 | 1.2 µM | – | – | – | –
32.6 µM | > 50 µM | > 50 µM | COc1ccc2[nH]c(-c3nc(-c4ccccc4)no3)cc2c1 | 18.7 µM | – | – | – | –
22 µM | > 50 µM | 45.7 µM | c1ccc(-c2noc(-c3cc4ccccc4[nH]3)n2)cc1 | 12 µM | 1.2 | 2.5 | 3.1 | 1.4
13 µM | 26.9 µM | 26 µM | Oc1ccc2[nH]c(-c3nc(-c4ccccc4)no3)cc2c1 | 15.7 µM | 0.7 | 4.3 | 3.6 | 7.3
